# According to ChEMBL document CHEMBL3098060, “Antitumor potential of conjugable valinomycins bearing hydroxyl sites: in vitro studies” (ACS Med Chem Lett, 2013):
# Activity calls are given as the source filed them. The calls are words filed in the database; no cut-off is given here.
# How the values were obtained:
# C6 [1] = assay: Cytotoxicity against rat C6 cells assessed as cell survival at 0.0001 to 10 uM by MTT assay; format: functional, cell-based; conditions: TDE = time-dependent effect
# Procedure, shortened: (§1)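 Cells seeded at 10,000 per well and treated with 0.0001–10 μM. Incubated at 37 °C in CO2 for 24, 48 or 72 h. Viable cells measured by MTT conversion. Time course shown at a fixed 0.01 μM.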
# HepG2 [2] = assay: Cytotoxicity against human HepG2 cells after 72 hrs by MTT assay; format: functional, cell-based; conditions: HepG2, 72 h
# Procedure, shortened: (§2)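 Cells exposed to 0.0001–10 μM for 72 h. Viability by MTT conversion, expressed as % of cells viable. IC50 taken as the concentration giving 50% inhibition of survival, from concentration–viability profiles. Three independent experiments, each in duplicate, averaged.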
# C6 [3] = assay: Induction of apoptosis in rat C6 cells assessed as fragmentation of mitochondrial network at 1 uM after 72 hrs by MitoTracker Red CMXRos staining-based fluorescence microscopy; format: functional, cell-based
# Procedure, shortened: (§3)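 C6 glioma cells seeded at 100,000 per well and treated 72 h at 37 °C, 5% CO2, with 50 nM or 1 μM depending on compound. Mitochondria stained with 25 nM MitoTracker Red CMXRos and network morphology imaged against untreated controls. Over 10 cells examined per experiment, 3 independent experiments.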
# A2780 [4] = assay: Cytotoxicity against human A2780 cells after 72 hrs by MTT assay; format: functional, cell-based; conditions: A2780, 72 h; procedure, shortened: as §2
# MCF7 [5] = assay: Cytotoxicity against human MCF7 cells after 72 hrs by MTT assay; format: functional, cell-based; conditions: MCF7, 72 h; procedure, shortened: as §2
# MCF7 [6] = assay: Induction of mitochondrial membrane depolarization in human MCF7 cells after 72 hrs by JC-1 staining-based FACS flow cytometric analysis (reference value: 1%); format: functional
# MCF7 [7] = assay: Cell cycle arrest in human MCF7 cells assessed as accumulation at G2/M phase at 5 uM after 24 hrs by propidium iodide staining-based FACS flow cytometric analysis (reference value: 25.92%); format: functional
# MCF7 [8] = assay: Cell cycle arrest in human MCF7 cells assessed as accumulation at G0/G1 phase at 5 uM after 24 hrs by propidium iodide staining-based FACS flow cytometric analysis (reference value: 64.34%); format: functional
# C6 [9] = assay: Cytotoxicity against rat C6 cells after 72 hrs by MTT assay; format: functional, cell-based; conditions: C6, 72 h; procedure, shortened: as §2
# MCF7 [10] = assay: Cell cycle arrest in human MCF7 cells assessed as accumulation at S phase at 5 uM after 24 hrs by propidium iodide staining-based FACS flow cytometric analysis (reference value: 9.74%); format: functional
# A2780 [11] = assay: Cytotoxicity against human A2780 cells assessed as cell survival after 24 to 72 hrs by MTT assay; format: functional, cell-based; procedure, shortened: as §1
# C6 [12] = assay: Cytotoxicity against rat C6 cells assessed as cell survival after 24 to 72 hrs by MTT assay; format: functional, cell-based; procedure, shortened: as §1
# MCF7 [13] = assay: Cytotoxicity against human MCF7 cells assessed as cell survival at 0.0001 to 10 uM by MTT assay; format: functional, cell-based; conditions: TDE = time-dependent effect; procedure, shortened: as §1
# MCF7 [14] = assay: Cytotoxicity against human MCF7 cells assessed as cell survival after 24 to 72 hrs by MTT assay; format: functional, cell-based; procedure, shortened: as §1
# A2780 [15] = assay: Cytotoxicity against human A2780 cells assessed as cell survival at 0.0001 to 10 uM by MTT assay; format: functional, cell-based; conditions: TDE = time-dependent effect; procedure, shortened: as §1
# C6 [16] = assay: Induction of apoptosis in rat C6 cells assessed as fragmentation of mitochondrial network at 50 nM after 72 hrs by MitoTracker Red CMXRos staining-based fluorescence microscopy; format: functional, cell-based; procedure, shortened: as §3
# HepG2 [17] = assay: Cytotoxicity against human HepG2 cells assessed as cell survival at 0.0001 to 10 uM by MTT assay; format: functional, cell-based; conditions: TDE = time-dependent effect; procedure, shortened: as §1
# HepG2 [18] = assay: Cytotoxicity against human HepG2 cells assessed as cell survival after 24 to 72 hrs by MTT assay; format: functional, cell-based; procedure, shortened: as §1
# A2780 [19] = assay: Selectivity ratio of IC50 for human A2780 cells to IC50 for rat C6 cells; format: functional
# Procedure, shortened: (§4)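 Ratio of two 72 h IC50 values, each from the same MTT viability assay. A2780, MCF-7, HepG2 and rat C6 glioma cells were treated at 0.0001–10 μM. Percent viability was calculated and IC50 taken as the concentration giving 50% survival inhibition. Means are from three independent experiments run in duplicate.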
# C6 [20] = assay: Selectivity ratio of IC50 for human MCF7 cells to IC50 for rat C6 cells; format: functional; procedure, shortened: as §4
# A2780 [21] = assay: Selectivity ratio of IC50 for human A2780 cells to IC50 for human HepG2 cells; format: functional; procedure, shortened: as §4
# HepG2 [22] = assay: Selectivity ratio of IC50 for human MCF7 cells to IC50 for human HepG2 cells; format: functional; procedure, shortened: as §4
# MCF7 [23] = assay: Cell cycle arrest in human MCF7 cells assessed as accumulation at G0/G1 phase at 0.05 uM after 24 hrs by propidium iodide staining-based FACS flow cytometric analysis (reference value: 64.34%); format: functional
# MCF7 [24] = assay: Cell cycle arrest in human MCF7 cells assessed as accumulation at G2/M phase at 0.05 uM after 24 hrs by propidium iodide staining-based FACS flow cytometric analysis (reference value: 25.92%); format: functional
# MCF7 [25] = assay: Cell cycle arrest in human MCF7 cells assessed as accumulation at S phase at 0.05 uM after 24 hrs by propidium iodide staining-based FACS flow cytometric analysis (reference value: 9.74%); format: functional
Compound,Activity (C6 [1]),IC50 (HepG2 [2]),IC50 (A2780 [4]),IC50 (MCF7 [5]),Activity (MCF7 [6]),Activity (MCF7 [7]),Activity (MCF7 [8]),IC50 (C6 [9]),Activity (MCF7 [10]),Activity (A2780 [11]),Activity (C6 [12]),Activity (MCF7 [13]),Activity (MCF7 [14]),Activity (A2780 [15]),Activity (C6 [16]),Activity (HepG2 [17]),Activity (HepG2 [18]),further results
CC(C)[C@@H]1NC(=O)[C@H](C)OC(=O)[C@@H](C(C)C)NC(=O)[C@@H](C(C)(C)O)OC(=O)[C@H](C(C)C)NC(=O)[C@H](C)OC(=O)[C@@H](C(C)C)NC(=O)[C@@H](C(C)C)OC(=O)[C@H](C(C)C)NC(=O)[C@H](C)OC(=O)[C@@H](C(C)C)NC(=O)[C@@H](C(C)C)OC1=O,tde,197 nM,> 10000 nM,> 10 µM,8.9%,19.76%,55.63%,175 nM,24.6%,–,–,–,–,–,–,–,–,Activity (C6 [3]): Active
CC(C)[C@@H]1NC(=O)[C@H](C)OC(=O)[C@@H](C(C)C)NC(=O)[C@@H](C(C)C)OC(=O)[C@H](C(C)(C)O)NC(=O)[C@H](C)OC(=O)[C@@H](C(C)C)NC(=O)[C@@H](C(C)C)OC(=O)[C@H](C(C)C)NC(=O)[C@H](C)OC(=O)[C@@H](C(C)C)NC(=O)[C@@H](C(C)C)OC1=O,tde,4.9 nM,2510 nM,3.91 µM,15.6%,16.9%,57.53%,2.9 nM,25.57%,Dose-dependent effect,Dose-dependent effect,tde,Dose-dependent effect,tde,Active,tde,Dose-dependent effect,–
CC(C)[C@@H]1NC(=O)[C@H](C)OC(=O)[C@@H](C(C)C)NC(=O)[C@@H](C(C)C)OC(=O)[C@H](C(C)C)NC(=O)[C@H](C)OC(=O)[C@@H](C(C)C)NC(=O)[C@@H](C(C)C)OC(=O)[C@H](C(C)C)NC(=O)[C@H](C)OC(=O)[C@@H](C(C)C)NC(=O)[C@@H](C(C)C)OC1=O [VALINOMYCIN],tde,0.8 nM,2180 nM,1.77 µM,16%,18.15%,56.07%,0.4 nM,25.79%,Dose-dependent effect,Dose-dependent effect,tde,Dose-dependent effect,tde,Active,tde,Dose-dependent effect,Ratio IC50 (A2780 [19]): 3; Ratio IC50 (C6 [20]): 3; Ratio IC50 (A2780 [21]): 3; Ratio IC50 (HepG2 [22]): 3
CC(C)[C@@H]1NC(=O)[C@H](C)OC(=O)[C@@H](C(C)C)NC(=O)[C@@H](C(C)C)OC(=O)[C@H](C(C)C)NC(=O)[C@H](C)OC(=O)[C@@H](C(C)(C)O)NC(=O)[C@@H](C(C)C)OC(=O)[C@H](C(C)C)NC(=O)[C@H](C)OC(=O)[C@@H](C(C)C)NC(=O)[C@@H](C(C)C)OC1=O,tde,4.3 nM,4530 nM,3.85 µM,12.1%,–,–,2.4 nM,–,Dose-dependent effect,Dose-dependent effect,tde,Dose-dependent effect,tde,Active,tde,Dose-dependent effect,Activity (MCF7 [23]): 55.44%; Activity (MCF7 [24]): 21.49%; Activity (MCF7 [25]): 23.07%
